NadD inh = NadD (S. aureus) enzyme inhibition; purified NadD enzyme, colorimetric absorbance read-out; inhibition, % at 20 µM; hit rate 0.78% among 360,000; in the data active = inhibition above about 26%
ABHD5-PLIN5 inh = ABHD5-PLIN5 protein interaction inhibition; Split G. princeps luciferase complementation, luminescence, 4 h; inhibition, % at 4 µM; hit rate 0.78% among 360,000; AID 602281;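 active = inhibition above the mean inhibition across every tested compound plus 3 SD, cut at about 22% in these data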
SENP1 inh = inhibitors of human SENP1 SUMO protease catalytic domain. Q9P0U3. hit rate 0.21% among 360,000. AID 624204. recombinant SENP1 catalytic domain, CyPet-SUMO1-YPet FRET cleavage. inhibition, % at 10 µM;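 active = inhibition at least 30% at 10 µM, raw YFP signal under a set limit, fluorescence ratio 0.5 to 1.5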
Target sequence (Q9P0U3 419-644 limits assumed): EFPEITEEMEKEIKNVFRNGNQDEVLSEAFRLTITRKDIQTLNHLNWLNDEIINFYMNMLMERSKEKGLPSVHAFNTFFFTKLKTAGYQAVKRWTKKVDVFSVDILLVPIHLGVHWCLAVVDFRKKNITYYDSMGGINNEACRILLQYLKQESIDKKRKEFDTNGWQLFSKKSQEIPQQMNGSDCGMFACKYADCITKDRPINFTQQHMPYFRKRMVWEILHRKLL
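Compound: 10 µM single point, 0.5% DMSO; Test system: hSENP1 catalytic domain, recombinant; Timing: 50 min reaction at room temperature; Technique: FRET, CFP and YFP emission; Control set: no-enzyme wells low, DMSO-plus-enzyme wells high control.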
B2AR ag = agonists of human beta-2 adrenergic receptor inducing internalization; hit rate 0.43% among 340,000; Am2.2-beta2AR cells, FAP receptor internalization, flow cytometry; response, % (test concentration not listed);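 active = response above a set limit, near 3 SD of response in nonfluorescent compounds, cut at about 42% in these data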
Target sequence (P07550 whole entry, looked up): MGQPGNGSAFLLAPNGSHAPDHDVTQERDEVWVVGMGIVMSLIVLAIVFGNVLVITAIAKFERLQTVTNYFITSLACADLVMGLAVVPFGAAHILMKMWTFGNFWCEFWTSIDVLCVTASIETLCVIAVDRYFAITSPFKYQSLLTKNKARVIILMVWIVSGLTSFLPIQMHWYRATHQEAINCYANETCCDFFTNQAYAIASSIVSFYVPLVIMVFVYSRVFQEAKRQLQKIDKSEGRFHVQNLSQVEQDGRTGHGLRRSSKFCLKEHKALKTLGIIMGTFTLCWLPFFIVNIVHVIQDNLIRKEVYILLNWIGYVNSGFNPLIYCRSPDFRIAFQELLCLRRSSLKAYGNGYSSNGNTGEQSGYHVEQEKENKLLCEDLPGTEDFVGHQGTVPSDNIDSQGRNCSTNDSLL
GRK2 inh = human GRK2 inhibition via aptamer displacement; P25098; bead flow cytometry, FAM-aptamer displacement from GRK2; inhibition of aptamer binding, % at 10 µM; hit rate 0.59% among 330,000; AID 488847;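 active = inhibition of aptamer binding above 40%, roughly 3 SD of noise, on plates passing a quality check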;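 also: median bead fluorescence of bound FAM aptamer so fluorescent compounds give negative values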
GRK2 CP1 = confirmation of human GRK2 inhibitors displacing RNA aptamer | shares compounds with GRK2 inh | bead-bound GRK2, FAM-aptamer displacement, flow cytometry | aptamer displacement, % at 10 µM | hit rate 4% among 2,000 | AID 504451;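 active = aptamer displacement above 40%, near three times the noise of non-fluorescent compounds, on plates passing quality checks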;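 also: negative values mostly reflect intrinsic compound fluorescence rather than true enhancement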
Aptamer quench = counter-screen for GRK2 aptamer inhibitors: fluorescent aptamer quenchers; 110 tested, under 10 active; Fluorescent RNA aptamer beads, quenching, flow cytometry; active compounds read high; fluorescence change (kMESF span), kMESF (no concentration beside the values); shares compounds with GRK2 inh;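 active = compounds whose bead fluorescence drops by more than 37 kMESF across the dose range, marking them as dye quenchers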
Aptamer quench SP = quenches fluorescent RNA aptamer, GRK2 hit artifact; fluorescence response (% of DMSO), % at 10 µM; shares compounds with GRK2 inh; Carboxyfluorescein RNA aptamer on beads, flow cytometry quenching; active compounds read low; 2,000 tested, under 10 active;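 active = compounds that quench the bead-bound fluorescent RNA probe, cutting fluorescence to under half of the solvent control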;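 also: counterscreen run without GRK2 so only probe quenching by compound is measured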
GRK2 confirm 2 = human GRK2 inhibition confirmation, cherry pick 2; bead-bound GRK2, FAM-aptamer displacement, flow cytometry; inhibition of aptamer binding, % at 10 µM; 360 tested, under 10 active; shares compounds with GRK2 inh;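 active = inhibition of aptamer binding above 40%, about triple the noise seen with nonglowing compounds, on plates passing quality control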;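 also: negative values mostly come from compounds that fluoresce themselves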
Aptamer quench 2 = counter-screen for GRK2 aptamer inhibitors: fluorescent aptamer quenchers; 25 tested, under 10 active; change in fluorescence (kMESF span), kMESF (no concentration beside the values); Streptavidin beads, FAM-RNA aptamer fluorescence quenching, flow cytometry; shares compounds with GRK2 inh;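 active = compounds quenching the bead-bound labeled aptamer, with fluorescence dropping by more than 37 kMESF over the dose range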
FAM quench CP2 = aptamer fluorescence quenching in GRK2 counter-screen. 360 tested, under 10 active. AID 588494. fluorescence response vs DMSO, % at 10 µM. carboxyfluorescein RNA aptamer beads, flow cytometry quenching; active compounds read low. shares compounds with GRK2 inh;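 active = response vs DMSO under 50%, meaning signal dropped by over half, treated as fluorescence quencher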;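 also: labelled aptamer on streptavidin beads without GRK2 as a quench counter-screen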
FAM quench PS1 = counter-screen for GRK2 aptamer binding inhibitors: aptamer fluorescence quenching. shares compounds with GRK2 inh. Bead-bound FAM RNA aptamer fluorescence quenching, flow cytometry; active compounds read low. fluorescence ratio to DMSO, % at 11.1 µM. 35 tested, under 10 active;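 active = compounds that dim the fluorescent label, raw bead signal shifting by over 33 units between lowest and highest dose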
Hits are given with their value; i = inactive; nt = no result given. Only some compounds are listed: those with a hit (about 2.5% of all), similar ones and a draw of the others.

SMILES	NadD inh	ABHD5-PLIN5 inh	SENP1 inh	B2AR ag	GRK2 inh	GRK2 CP1	Aptamer quench SP	others
COc1ccc(NC(=O)c2ccc3c(c2)NC(=O)CS3)cc1	i	i	i	i	i	nt	nt
CCNc1nc(NCC)n2c(SCC(=O)Nc3cc(OC)ccc3OC)nnc2n1	i	i	i	i	i	nt	nt	GRK2 confirm 2=i;FAM quench CP2=i
O=C(NCc1ccc2c(c1)OCO2)c1cc2ncc(Br)cn2n1	i	i	i	i	i	i	i
O=C(CCS(=O)(=O)c1ccc(Br)cc1)NCc1cccs1	i	i	i	i	94.0	57.5	i	Aptamer quench=i;Aptamer quench 2=i;FAM quench PS1=i
CC(=O)Nc1ccc2nc(NC(=O)c3cccs3)sc2c1	i	i	i	i	i	nt	nt
C#CCOCCOCCOCCNc1nc(N2CCN(C(=O)C(Cc3cc4ccccc4[nH]3)n3cc(C(N)C(C)CC)nn3)CC2)nc(N2CCN(C(=O)C(Cc3cc4ccccc4[nH]3)n3cc(C(N)C(C)CC)nn3)CC2)n1 (centres undefined)	41.6	nt	i	i	nt	nt	nt
Cc1ccc(-n2nc3c(c2NC(=O)c2c(-c4ccccc4Cl)noc2C)CSC3)cc1	nt	nt	nt	nt	i	nt	nt
N#Cc1ccc(C(=O)NNC(=O)c2ccncc2)cc1	i	i	i	i	i	nt	nt
CC(=O)NCCNc1nc(NC(C)C)nc2cc(-c3ccccc3)sc12	i	i	i	nt	nt	nt	nt
CCOc1ccccc1NC(=O)CCS(=O)(=O)c1ccc(Br)cc1	i	i	i	i	98.0	92.0	i	Aptamer quench=i;Aptamer quench 2=i;FAM quench PS1=i
O=C1Nc2cc(C(=O)N3CCOCC3)ccc2S/C1=C/c1ccccc1F	i	i	i	nt	nt	nt	nt
Cn1ccnc1C(OC(=O)c1ccc(Cl)cc1)C(F)(F)F (centres undefined)	i	i	i	i	i	nt	nt
CCCc1c(C)[nH]c2ccc(NC(C)=O)cc2c1=O	i	i	i	i	74.0	i	i
Cc1ccc(CNC(=O)c2ccc(N3CCc4ccccc43)c([N+](=O)[O-])c2)cc1	i	i	i	i	i	i	i
COc1ccc(S(=O)(=O)CCC(=O)N(C)c2ccc(OC)cc2OC)cc1	i	i	i	i	i	nt	nt	GRK2 confirm 2=i;FAM quench CP2=i
O=C(Cn1cc(S(=O)(=O)Cc2ccccc2F)c2ccccc21)N1CCOCC1	i	i	i	i	i	nt	nt
COCc1nnc(NC(=O)CCS(=O)(=O)c2ccccc2)s1	i	i	i	i	i	i	i
Cc1c(NC(=O)Nc2cccc(C(F)(F)F)c2)c(=O)n(-c2ccccc2)n1C	i	i	i	i	i	nt	nt
CC1CN(C(=O)c2cccc(S(=O)(=O)N3CCOCC3)c2)CC(C)O1 (centres undefined)	i	i	i	i	i	i	i
CCOc1ccc(NC(=O)CCS(=O)(=O)c2ccc(Br)cc2)cc1	i	i	i	i	83.0	nt	nt	GRK2 confirm 2=60.0;Aptamer quench 2=i;FAM quench CP2=i;FAM quench PS1=i
CCC(CC)C(=O)Nc1cccc(-c2ccc3nncn3n2)c1	i	i	i	i	i	nt	nt
O=C(CCc1ccc(Oc2cc([N+](=O)[O-])cc([N+](=O)[O-])c2)cc1)NC1CCCC1	i	i	i	i	99.0	i	i
Cc1cc(/C=C2\SC(=Nc3ccc(F)cc3)NC2=O)c(C)n1-c1ccc(S(N)(=O)=O)cc1	65	i	i	i	i	nt	nt
O=S(=O)(c1cccc(Br)c1)N1CCN(c2ccnc3cc(Cl)ccc23)CC1	i	i	i	i	i	nt	nt
Cc1c(C(=O)OCC(=O)N(CC(C)C)c2c(N)n(Cc3ccccc3)c(=O)[nH]c2=O)oc2ccccc12	i	i	i	i	nt	nt	nt
SMILES	NadD inh	ABHD5-PLIN5 inh	SENP1 inh	B2AR ag	GRK2 inh	GRK2 CP1	Aptamer quench SP	others
CC(C)(C)OC(=O)N1CCC(C(=O)Nc2cccc(C(=O)N3CCOCC3)c2)CC1	i	i	i	i	i	nt	nt
O=C(Cn1cnc2c(nnn2Cc2ccccc2F)c1=O)OCc1ccccc1	i	i	i	i	82.0	i	i
Cc1c(Cl)cccc1N(CC(=O)NC(C)c1ccccc1)S(C)(=O)=O (centres undefined)	i	i	i	i	i	nt	nt
COc1cc2nc3n(c(=O)c2cc1OC)-c1ncccc1C(=O)NC3Cc1ccccc1 (centres undefined)	i	i	i	nt	nt	nt	nt
C#CCN(C[C@H]1[C@H](OC(=O)NCCCCCC)[C@H](OC(=O)NCCCCCC)C[C@H]2C(=O)N(c3ccccc3)C(=O)[C@@H]12)S(=O)(=O)c1ccc(C)cc1	i	i	i	nt	nt	nt	nt
C#CCn1c(=NC(=O)c2ccc(Cl)s2)sc2cccc(OC)c21	i	i	i	i	76	i	i
COc1ccc(C(=O)Nc2nnc(Cc3ccc(OC)c(OC)c3)s2)c(OC)c1	i	i	i	i	i	nt	nt
CCOC(=O)[C@H]1[C@H]2COc3ccc(OC)cc3[C@H]2N2C(=O)CNC(=O)[C@@]12C	i	i	i	i	i	nt	nt
O=C(CCS(=O)(=O)c1ccc(Br)cc1)NC1CCCC1	i	i	i	i	80.0	61.2	i	Aptamer quench=i;Aptamer quench 2=i
O=C(N=c1ccn(-c2nc3ccccc3nc2NS(=O)(=O)c2ccc(Cl)cc2)cc1)c1ccccc1Cl	nt	nt	nt	nt	i	nt	nt
NS(=O)(=O)c1cc(C(=O)NC2CCSc3ccccc32)ccc1Cl (centres undefined)	i	i	i	i	51.0	i	i
Cc1ccc(Nc2c([N+](=O)[O-])cc(C(=O)N3CC(=O)Nc4ccccc43)cc2[N+](=O)[O-])c(C)c1	i	i	i	i	100	i	i
CCc1cc(C(=O)N(C)CC(=O)N(CC(C)C)c2c(N)n(CC(C)C)c(=O)[nH]c2=O)sc1C	i	i	i	i	i	nt	nt
Cc1ccc(C(=O)Nc2cccc(C(O)c3ccccc3)c2)cc1 (centres undefined)	i	i	i	i	i	nt	nt
CCOc1ccc(CCNC(=O)C2CC(C)=CCC2C(=O)O)cc1OCC (centres undefined)	i	i	i	i	66.0	53.0	i	Aptamer quench=i
O=C(C(=O)N1CCN(c2ccccc2)CC1)c1ccncc1	nt	i	i	nt	nt	nt	nt
CCCCCCCCC(=O)NNC(=O)c1c(O)c2ccccc2n(CCC)c1=O	i	i	i	i	i	nt	nt
OC(c1ccc(Cl)cc1)c1ncc(-c2ccc(Oc3ccccc3)cc2)[nH]1 (centres undefined)	i	i	i	nt	nt	nt	nt
CCOC(=O)Cn1c(=NC(=O)C(C)(C)C)sc2cc([N+](=O)[O-])ccc21	i	i	i	i	52	nt	nt	GRK2 confirm 2=i;FAM quench CP2=i
CCNc1nc(NCC)n2c(SCC(=O)Nc3ccccc3)nnc2n1	i	i	i	i	i	nt	nt	GRK2 confirm 2=i;FAM quench CP2=i
